Laboratory results as given in ChEMBL document CHEMBL2346611, “Preliminary structure-activity relationships and biological evaluation of novel antitubercular indolecarboxamide derivatives against drug-susceptible and drug-resistant Mycobacterium tuberculosis strains” (J Med Chem, 2013).
pIC50: −log10 of the molar value. ≈ marks a conversion by molar mass, not a printed value. Calls of active or inactive are those of the source. The rule behind the calls is not given here.

Assays:
[1] = test system: Vero; test: Cytotoxicity against african green monkey Vero cells by microplate Alamar Blue assay; type: cell-based; settings: Chlorocebus sabaeus
In short: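 Cytotoxicity was measured on Vero cells in microplate Alamar Blue assay format.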

[2] = Selectivity index, ratio of IC50 for african green monkey vero cells to MIC90 for Mycobacterium tuberculosis H37Rv; type: functional
[3] = test system: Mycobacterium tuberculosis; test: Antitubercular activity against Mycobacterium tuberculosis H37Rv in 300 mg/kg, po dosed Balb/c mouse serum measured after 7 days by serum inhibition titration based microplate Alamar Blue assay; type: functional, organism-based; parameters: dose 300 mg/kg
In short: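 Six-week-old female BALB/c mice got a single oral gavage of 100 or 300 mg/kg, ground to a suspension in 0.5% carboxymethyl cellulose. Controls were isoniazid 10 mg/kg and vehicle. Cardiac blood was taken at 15, 30 and 60 min and serum separated. Serum was two-fold serially diluted, 10^4 CFU H37Rv added, incubated 7 days and read by MABA.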

[4] = test system: Mycobacterium tuberculosis; test: Antitubercular activity against Mycobacterium tuberculosis H37Rv by microplate Alamar Blue assay; type: functional
In short: (§1)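 Mycobacterium tuberculosis strains were used: H37Rv, and clinical strains from KwaZulu-Natal (MDR KZN494 and V2475; XDR TF274 and R506). Growth was read by microplate Alamar Blue assay. MIC is the lowest drug concentration giving at least a 90% reduction of the bacterial growth signal. Values are the average of three individual measurements.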

[5] = test system: Mycobacterium tuberculosis; test: Antitubercular activity against Mycobacterium tuberculosis H37Rv after 21 days by spectrophotometric analysis; type: functional; settings: 504 h
[6] = test system: Mycobacterium tuberculosis; test: Antitubercular activity against drug-susceptible Mycobacterium tuberculosis V4207 by microplate Alamar Blue assay; type: functional
[7] = test system: Mycobacterium tuberculosis; test: Ratio of isoniazid MIC to compound MIC for Mycobacterium tuberculosis H37Rv; type: functional
[8] = test system: Mycobacterium tuberculosis; test: Antitubercular activity against Mycobacterium tuberculosis H37Rv; type: functional; in short: as §1

SMILES	MIC90 [4] [µM]	also measured
Cc1cc(C)c2cc(C(=O)NC34CC5CC(CC(C5)C3)C4)[nH]c2c1	0.012 (≈ 0.00387 µg/mL)	pIC50 [1]: < 3.70; Selectivity Index [2]: >16600; Activity [3]: inactive
O=C(NC1CCCCCCC1)c1cc2c(C(F)(F)F)cc(C(F)(F)F)cc2[nH]1	0.04 (≈ 0.0163 µg/mL)	
COc1ccc2cc(C(=O)NC34CC5CC(CC(C5)C3)C4)[nH]c2c1	0.77 (≈ 0.25 µg/mL)	
Cc1cc(C)c2cc(C(=O)NC3CC4CCC3C4)oc2c1 (stereo not given)	113 (≈ 32 µg/mL)	
Cc1cc(C)c2cc(C(=O)NC3CCCCC3)n(C)c2c1	450 (≈ 128 µg/mL)	
Cc1cc(C)c2nc(C(=O)NC34CC5CC(CC(C5)C3)C4)[nH]c2c1	0.39 (≈ 0.126 µg/mL)	
O=C(NC12CC3CC(CC(C3)C1)C2)c1cc2ccc(O)cc2[nH]1	13 (≈ 4.04 µg/mL)	
Cc1cc(C)c2cc(C(=O)NC3CCN(C(C)C)CC3)[nH]c2c1	204 (≈ 63.9 µg/mL)	
O=C(NC1CCCCC1)c1cc2ccccc2[nH]1	> 528	
O=[N+]([O-])c1cn2c(n1)OC[C@@H](OCc1ccc(OC(F)(F)F)cc1)C2 [PRETOMANID]		MIC90 [5]: 0.04 µM (≈ 0.0144 µg/mL)
COc1cc2[nH]c(C(=O)NC34CC5CC(CC(C5)C3)C4)cc2cn1	1.5 (≈ 0.488 µg/mL)	
O=C(NC12CC3CC(CC(C3)C1)C2)c1cc2cc(Cl)ccc2o1	≥ 388	
Cc1cc(C)c2cc(C(=O)Nc3ccccc3)[nH]c2c1	3.8 (≈ 1 µg/mL)	pIC50 [1]: < 3.70
O=C(NC1CCCCCCC1)c1cc2c(F)cc(F)cc2[nH]1	0.1 (≈ 0.0306 µg/mL)	
Cc1cc(C)c2c(C(=O)NC34CC5CC(CC(C5)C3)C4)c[nH]c2c1	200 (≈ 64.5 µg/mL)	
CCCCCCNC(=O)c1cc2c(C)cc(C)cc2o1	59 (≈ 16.1 µg/mL)	
Cc1cc(C)c2cc(C(=O)Nc3ccncc3)[nH]c2c1	240 (≈ 63.7 µg/mL)	
Cc1cc(C)c2cc(C(=O)NC3CCCCCCC3)[nH]c2c1	0.013 (≈ 0.00388 µg/mL)	pIC50 [1]: 4.27; Selectivity Index [2]: 4100; Activity [3]: Active; MIC90 [6]: 0.026 µM (≈ 0.00776 µg/mL)
Cc1cc(C)c2cc(C(=O)NCC3CCCCC3)[nH]c2c1	0.88 (≈ 0.25 µg/mL)	pIC50 [1]: < 3.70
O=C(NC12CC3CC(CC(C3)C1)C2)c1cc2cc(Cl)ccc2[nH]1	0.38 (≈ 0.125 µg/mL)	
Cc1cc(C)c2cc(C(=O)NC3CCCN(C)CC3)[nH]c2c1 (stereo not given)	428 (≈ 128 µg/mL)	
Cc1cc(C)c2cc(C(=O)NC3CCCCC3)[nH]c2c1	0.93 (≈ 0.251 µg/mL)	pIC50 [1]: < 3.70; MIC90 [6]: 0.93 µM (≈ 0.251 µg/mL)
Cc1cc(C)c2c(C(=O)NC3CCCCCCC3)c[nH]c2c1	200 (≈ 59.7 µg/mL)	

SMILES	MIC90 [4] [µM]	also measured
O=C(NC1CCCCCC1)c1cc2c(C(F)(F)F)cc(C(F)(F)F)cc2[nH]1	0.64 (≈ 0.251 µg/mL)	
Cc1cc(C)c2cc(C(=O)NC3CCN(C)CC3)[nH]c2c1	448 (≈ 128 µg/mL)	
Cc1cc(C)c2nc(C(=O)NC3CCCCCCC3)[nH]c2c1	1.7 (≈ 0.509 µg/mL)	
Cc1cc(C)c2cc(C(=O)NC3CC3)[nH]c2c1	561 (≈ 128 µg/mL)	
Cc1cc(C)c2cc(C(=O)NC3CCCCCC3)[nH]c2c1	0.055 (≈ 0.0156 µg/mL)	pIC50 [1]: < 3.70; Ratio [7]: 5; Selectivity Index [2]: >3600; Activity [3]: inactive; MIC90 [6]: 0.11 µM (≈ 0.0313 µg/mL)
Cc1cc(C)c2cc(C(=O)Nc3ccc(C)c(F)c3)[nH]c2c1	1.7 (≈ 0.504 µg/mL)	pIC50 [1]: < 3.70
Cc1cc(C)c2nc(C(=O)NC3CCCCCC3)[nH]c2c1	> 224	
Cc1cc(C)c2c(C(=O)NC3C4CC5CC(C4)CC3C5)c[nH]c2c1 (stereo not given)	200 (≈ 64.5 µg/mL)	
Cc1cc(C)c2cc(C(=O)N3CCCCC3)[nH]c2c1	> 499	
Cc1cc(C)c2cc(C(=O)N(C)C3CCCCC3)[nH]c2c1	450 (≈ 128 µg/mL)	
Cc1cc(C)c2cc(C(=O)NC3CCCCCC3)oc2c1	56 (≈ 16 µg/mL)	
Cc1cc(C)c2cc(C(=O)NC3C4CC5CC(C4)CC3C5)[nH]c2c1 (stereo not given)	0.012 (≈ 0.00387 µg/mL)	pIC50 [1]: < 3.70; Selectivity Index [2]: >16600; Activity [3]: inactive
O=C(NC1CCCCCC1)c1cc2c(F)cc(F)cc2[nH]1	0.86 (≈ 0.251 µg/mL)	
O=C(NC1CCCCCCC1)c1cc2cc(Cl)ccc2o1	26 (≈ 7.95 µg/mL)	
NNC(=O)c1ccncc1 [ISONIAZID]	0.29 (≈ 0.0398 µg/mL)	
COc1cc2[nH]c(C(=O)NC3CCCCCCC3)cc2cn1	6.6 (≈ 1.99 µg/mL)	
Cc1cc(C)c2cc(C(=O)NC3CCCCCCC3)oc2c1	27 (≈ 8.08 µg/mL)	
Cc1ccc(NC(=O)c2cc3ccccc3[nH]2)cc1F	477 (≈ 128 µg/mL)	
Cc1cc(C)c2cc(C(=O)NC34CC5CC(CC(C5)C3)C4)oc2c1	3.1 (≈ 1 µg/mL)	
Cc1cc(C)c2c(C(=O)NC3CCCCCC3)c[nH]c2c1	200 (≈ 56.9 µg/mL)	
COc1nc2ccc(Br)cc2cc1[C@@H](c1ccccc1)[C@@](O)(CCN(C)C)c1cccc2ccccc12 [BEDAQUILINE]		MIC90 [8]: 0.05 µM (≈ 0.0278 µg/mL)
Cc1cc(C)c2nc(C(=O)NC3C4CC5CC(C4)CC3C5)[nH]c2c1 (stereo not given)	1.5 (≈ 0.485 µg/mL)	
